Measured values: ChEMBL document CHEMBL3286351, “Antibacterial evaluation of structurally amphipathic, membrane active small cationic peptidomimetics: synthesized by incorporating 3-amino benzoic acid as peptidomimetic element” (Eur J Med Chem, 2014)
In brackets after ≈: the same amount, converted by molar mass. Where a SMILES comes first, the peptide text is derived from it. [ ]: non-standard residue; d: D form. 3Abz = Nc1cccc(C(=O)O)c1; Orn = NCCC[CH](N)C(=O)O

How the values were obtained:
Staphylococcus aureus [1] = assay: Antibacterial activity against Staphylococcus aureus MTCC 3160 assessed as growth inhibition after 18 hrs by CLSI microdilution broth assay; assay type: functional; details: MTCC 3160, 18 h
[2] = Induction of hemolysis in human RBC assessed as hemoglobin release after 1 hr by microtiter plate reader analysis; assay type: cell-based, Erythrocyte; details: for HC10: erythrocyte, 1 h; for HC50 at 1 h: red blood cells
Summary of the method: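 Freshly isolated human RBCs washed three times in PBS (35 mM phosphate, 150 mM NaCl, pH 7.2) and used as a 4% (v/v) suspension. Mixed 1:1 with twofold serial dilutions of compound, incubated 1 h at 37 °C without agitation, then centrifuged. Supernatant A540 read. PBS defined 0% and 1% Triton X-100 defined 100% lysis; HC50 and HC10 derived.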

[3] = Selectivity ratio of HC50 for hemolysis in human RBC to MIC for Staphylococcus aureus
Pseudomonas aeruginosa = assay: Antibacterial activity against Pseudomonas aeruginosa MTCC 2295 assessed as growth inhibition after 18 hrs by CLSI microdilution broth assay; assay type: functional; details: MTCC 2295, 18 h
Staphylococcus aureus [4] = assay: Antibacterial activity against methicillin-resistant Staphylococcus aureus ATCC BAA-1720 assessed as growth inhibition after 18 hrs by CLSI microdilution broth assay; assay type: functional; details: ATCC BAA-1720, 18 h
Summary of the method: (§1)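 Modified CLSI broth microdilution in Mueller-Hinton broth. Wells held 90 µL of about 2 × 10^5 CFU/mL inoculum plus 10 µL of serially diluted peptidomimetic, range 0.7-100 µg/mL. Plates were incubated overnight with agitation at 37 °C and absorbance read at 600 nm after 18 h. Controls: inoculum without compound, and uninoculated broth. Run in triplicate.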

[5] = test system: Staphylococcus epidermidis; assay: Antibacterial activity against methicillin-resistant Staphylococcus epidermidis ATCC 51625 assessed as growth inhibition after 18 hrs by CLSI microdilution broth assay; assay type: functional; details: ATCC 51625, 18 h; summary of the method: as §1
Escherichia coli = assay: Antibacterial activity against Escherichia coli MTCC 723 assessed as growth inhibition after 18 hrs by CLSI microdilution broth assay; assay type: functional; details: MTCC 723, 18 h
Bacillus subtilis = assay: Antibacterial activity against Bacillus subtilis MTCC 2763 assessed as growth inhibition after 18 hrs by CLSI microdilution broth assay; assay type: functional; details: MTCC 2763, 18 h
[6] = Retention time of the compound by HPLC analysis; assay type: physicochemical
Summary of the method: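 Analytical RP-HPLC on a C18 column (5 µm, 4.6 × 250 mm) at room temperature. Run a linear gradient of 0.5-60% acetonitrile containing 0.05% TFA against water containing 0.05% TFA at 0.5 mL/min.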

Row | SMILES | MIC (Staphylococcus aureus [1]) | HC10 [2] | HC50 at 1 h [2] | Selectivity ratio [3] | MIC (Pseudomonas aeruginosa) | MIC (Staphylococcus aureus [4]) | MIC [5] | MIC (Escherichia coli) | MIC (Bacillus subtilis) | Retention_time [6]
1 | N=C(N)NCCCC(N)C(=O)NC(Cc1c[nH]c2ccccc12)C(=O)Nc1cccc(C(=O)NC(CCCNC(=N)N)C(=O)NC(CCCNC(=N)N)C(N)=O)c1 (stereo not given) (H-RW[3Abz]RR-NH2; configuration not given here) | 70 µg/mL (≈ 88.5 µM) | 350 µg/mL | > 500 µg/mL | > 7.14 | 75 µg/mL (≈ 94.8 µM) | 75 µg/mL (≈ 94.8 µM) | 75 µg/mL (≈ 94.8 µM) | 100 µg/mL (≈ 126 µM) | 100 µg/mL (≈ 126 µM) | 22.534 min
2 | N=C(N)NCCCC(N)C(=O)NC(CCCNC(=N)N)C(=O)NC(Cc1ccccc1)C(=O)Nc1cccc(C(=O)NC(Cc2ccccc2)C(=O)NC(CCCNC(=N)N)C(N)=O)c1 (stereo not given) (H-RRF[3Abz]FR-NH2; configuration not given here) | 150 µg/mL (≈ 167 µM) | 130 µg/mL | 375 µg/mL | 2.5 | > 200 µg/mL | 150 µg/mL (≈ 167 µM) | 170 µg/mL (≈ 189 µM) | > 200 µg/mL | 200 µg/mL (≈ 222 µM) | 24.871 min
3 | N=C(N)NCCCC(N)C(=O)NC(Cc1c[nH]c2ccccc12)C(=O)Nc1cccc(C(=O)NC(CCCNC(=N)N)C(N)=O)c1 (stereo not given) (H-RW[3Abz]R-NH2; configuration not given here) | 50 µg/mL (≈ 78.8 µM) | 205 µg/mL | 500 µg/mL | 10 | 75 µg/mL (≈ 118 µM) | 60 µg/mL (≈ 94.5 µM) | 70 µg/mL (≈ 110 µM) | 70 µg/mL (≈ 110 µM) | 100 µg/mL (≈ 158 µM) | 23.821 min
4 | NCCCC(N)C(=O)NC(Cc1c[nH]c2ccccc12)C(=O)NC(Cc1c[nH]c2ccccc12)C(=O)Nc1cccc(C(=O)NC(CCCN)C(=O)NC(CCCN)C(N)=O)c1 (stereo not given) (H-[Orn]WW[3Abz][Orn][Orn]-NH2; configuration not given here) | 50 µg/mL (≈ 58.8 µM) | 150 µg/mL | 440 µg/mL | 8.8 | 100 µg/mL (≈ 118 µM) | 50 µg/mL (≈ 58.8 µM) | 50 µg/mL (≈ 58.8 µM) | 100 µg/mL (≈ 118 µM) | 100 µg/mL (≈ 118 µM) | 23.979 min
5 | N=C(N)NCCCC(N)C(=O)NC(Cc1c[nH]c2ccccc12)C(=O)NC(CCCNC(=N)N)C(=O)Nc1cccc(C(=O)NC(Cc2c[nH]c3ccccc23)C(=O)NC(CCCNC(=N)N)C(N)=O)c1 (stereo not given) (H-RWR[3Abz]WR-NH2; configuration not given here) | 50 µg/mL (≈ 51.2 µM) | 210 µg/mL | 400 µg/mL | 8 | 120 µg/mL (≈ 123 µM) | 40 µg/mL (≈ 40.9 µM) | 50 µg/mL (≈ 51.2 µM) | 120 µg/mL (≈ 123 µM) | 125 µg/mL (≈ 128 µM) | 27.446 min
6 | N=C(N)NCCCC(NC(=O)C(Cc1ccccc1)NC(=O)c1cccc(NC(=O)C(Cc2ccccc2)NC(=O)C(CCCNC(=N)N)NC(=O)C(N)Cc2ccccc2)c1)C(N)=O (stereo not given) (H-FRF[3Abz]FR-NH2; configuration not given here) | 120 µg/mL (≈ 135 µM) | 125 µg/mL | 310 µg/mL | 2.58 | > 200 µg/mL | 125 µg/mL (≈ 140 µM) | 120 µg/mL (≈ 135 µM) | > 200 µg/mL | 150 µg/mL (≈ 169 µM) | 26.225 min
7 | NCCCC(N)C(=O)NC(CCCN)C(=O)NC(Cc1c[nH]c2ccccc12)C(=O)NC(Cc1c[nH]c2ccccc12)C(=O)NC(CCCN)C(N)=O (stereo not given) (H-[Orn][Orn]WW[Orn]-NH2; configuration not given here) | 70 µg/mL (≈ 95.6 µM) | 100 µg/mL | 310 µg/mL | 4.42 | 150 µg/mL (≈ 205 µM) | 100 µg/mL (≈ 137 µM) | 100 µg/mL (≈ 137 µM) | 120 µg/mL (≈ 164 µM) | 100 µg/mL (≈ 137 µM) | 26.672 min
8 | N=C(N)NCCCC(N)C(=O)NC(Cc1c[nH]c2ccccc12)C(=O)Nc1cccc(C(=O)NC(Cc2c[nH]c3ccccc23)C(=O)NC(CCCNC(=N)N)C(N)=O)c1 (stereo not given) (H-RW[3Abz]WR-NH2; configuration not given here) | 12.5 µg/mL (≈ 15.2 µM) | 250 µg/mL | 410 µg/mL | 32.8 | 50 µg/mL (≈ 60.9 µM) | 10 µg/mL (≈ 12.2 µM) | 12.5 µg/mL (≈ 15.2 µM) | 40 µg/mL (≈ 48.7 µM) | 50 µg/mL (≈ 60.9 µM) | 23.89 min
9 | NCCCC(N)C(=O)NC(CCCN)C(=O)NC(Cc1c[nH]c2ccccc12)C(=O)Nc1cccc(C(=O)NC(Cc2c[nH]c3ccccc23)C(=O)NC(CCCN)C(N)=O)c1 (stereo not given) (H-[Orn][Orn]W[3Abz]W[Orn]-NH2; configuration not given here) | 7.5 µg/mL (≈ 8.81 µM) | 120 µg/mL | 450 µg/mL | 60 | 50 µg/mL (≈ 58.8 µM) | 10.2 µg/mL (≈ 12 µM) | 12.5 µg/mL (≈ 14.7 µM) | 40 µg/mL (≈ 47 µM) | 40 µg/mL (≈ 47 µM) | 24.231 min
10 | NCCCC(NC(=O)C(Cc1ccccc1)NC(=O)c1cccc(NC(=O)C(Cc2ccccc2)NC(=O)C(CCCN)NC(=O)C(N)Cc2ccccc2)c1)C(N)=O (stereo not given) (H-F[Orn]F[3Abz]F[Orn]-NH2; configuration not given here) | 150 µg/mL (≈ 186 µM) | 180 µg/mL | 400 µg/mL | 2.66 | > 200 µg/mL | > 200 µg/mL | > 200 µg/mL | > 200 µg/mL | > 200 µg/mL | 25.038 min
11 | NCCCC(N)C(=O)NC(Cc1c[nH]c2ccccc12)C(=O)Nc1cccc(C(=O)NC(Cc2c[nH]c3ccccc23)C(=O)NC(CCCN)C(N)=O)c1 (stereo not given) (H-[Orn]W[3Abz]W[Orn]-NH2; configuration not given here) | 17.5 µg/mL (≈ 23.7 µM) | 190 µg/mL | > 500 µg/mL | > 28.6 | 40 µg/mL (≈ 54.3 µM) | 20 µg/mL (≈ 27.1 µM) | 15 µg/mL (≈ 20.4 µM) | 50 µg/mL (≈ 67.9 µM) | 50 µg/mL (≈ 67.9 µM) | 24.231 min
12 | N=C(N)NCCCC(NC(=O)C(CCCNC(=N)N)NC(=O)c1cccc(NC(=O)C(CCCNC(=N)N)NC(=O)C(Cc2c[nH]c3ccccc23)NC(=O)C(N)Cc2c[nH]c3ccccc23)c1)C(N)=O (stereo not given) (H-WWR[3Abz]RR-NH2; configuration not given here) | 50 µg/mL (≈ 51.2 µM) | 200 µg/mL | 380 µg/mL | 7.6 | 100 µg/mL (≈ 102 µM) | 50 µg/mL (≈ 51.2 µM) | 50 µg/mL (≈ 51.2 µM) | 75 µg/mL (≈ 76.8 µM) | 70 µg/mL (≈ 71.6 µM) | 27.34 min
13 | N=C(N)NCCCC(NC(=O)C(CCCNC(=N)N)NC(=O)c1cccc(NC(=O)C(Cc2c[nH]c3ccccc23)NC(=O)C(CCCNC(=N)N)NC(=O)C(N)Cc2c[nH]c3ccccc23)c1)C(N)=O (stereo not given) (H-WRW[3Abz]RR-NH2; configuration not given here) | 25 µg/mL (≈ 25.6 µM) | 140 µg/mL | 370 µg/mL | 14.8 | 70 µg/mL (≈ 71.6 µM) | 25 µg/mL (≈ 25.6 µM) | 25 µg/mL (≈ 25.6 µM) | 60 µg/mL (≈ 61.4 µM) | 40 µg/mL (≈ 40.9 µM) | 27.324 min
